One test concerns the target b’ domain of PDI (Homo sapiens, UniProt P07237). Nature of the test: ANS spectral scan. The test is classed as binding. The conditions noted are these: 5 μM PDI, 100 μM compound. In outline: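 Human PDI was preincubated with 100 μM compound or matching DMSO in TBS at 37 °C for 1 h. ANS was then added, followed by 20 min in the dark at 25 °C. Fluorescence spectrum: Ex 370 nm, Em 400–700 nm.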

Test [1] has as its target T1, PDI (Homo sapiens, UniProt P07237). Nature of the test: PDI reductase assay. It is filed as biochemical. The note with it: for fold reduction of potency: replacing the nitrile in BAP2 (6) and 32 with a trifluoromethyl group; for PDI inhibitory activity (in words): PDI reductase assay. Summed up: (§1)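 N-terminal His-tagged human PDI was expressed in E. coli BL21(DE3) pLysS with 1 mM IPTG for 4 h at 37 °C. It was purified on Ni-NTA and dialyzed into 100 mM sodium phosphate, 2 mM EDTA, pH 7.0. PDI (0.4 μM) was preincubated 1 h with compound in phosphate/EDTA buffer with 8 μM DTT. DTT (500 μM) and bovine insulin (130 μM) were then added at room temperature. Aggregation was read at 620 nm. Percent activity came from the 0–80 min change, corrected for DTT alone.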

The next test has as its system GBM cell. Nature of the test: Combination with As2O3, GBM cell proliferation. It is filed as cell-based.
For another test, the system named is MMP9. Nature of the test: Western blot of cell lysates, MMP9. The conditions noted are these: U87MG cells, 10 μM (PACMA31 0.25 μM), 48 hours. It is filed as cell-based, human. In outline:
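Treated U87MG cells were lysed by sonication in Tris/NaCl/Triton X-100/SDS buffer (pH 7.4) and spun at 13,500×g, 4 °C, 10 min. Protein was quantified by BCA. 30 μg per lane ran on 10% gels and transferred to PVDF. Primary antibodies were applied overnight at 4 °C. Fluorescent secondaries were imaged.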

In a further test the target is wild-type PDI (Homo sapiens, UniProt P07237). Kind of test: Thermal shift assay, wild-type PDI. It is filed as binding. The conditions noted are these: for stabilization of PDI to thermal denaturation: 100 μM; for increase of melting temperature: recombinant PDI, dose-dependent, up to 100 μM. In outline: (§2)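 Purified PDI (wild-type, C53S/C397S or H256A; 0.5 mg/mL in 50 mM Tris, pH 7.0) was mixed with compound in DMSO and ROX dye. Samples were heated from 25 to 99 °C at 1 °C/min. Boltzmann melting temperature was compared with the 5% DMSO control.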

For the next test, the system named is A172 cells. Kind of test: Transwell migration assay. The test is classed as cell-based, human. The conditions noted are these: 4 hours. Summed up: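 Treated A172 cells (1 x 10^5) were seeded into inserts with 8.0 µm PET membranes in serum-free medium. The lower well held DMEM with 10% FBS, and FBS-free wells served as control. After 4 h, cells were Giemsa-stained and 5 fields per well were imaged at 10X.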

The next test relates to U87MG cells. Nature of the test: Bromouridine RNA sequencing. The conditions noted are these: 10 μM compound 18, U87MG cells, 4 hours. It is filed as cell-based, human. In outline:
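U87MG cells exposed to test compound or DMSO for 4 h, with 2 mM bromouridine added for the last 30 min. Total RNA was TRIzol-extracted, and Bru-labelled RNA was captured on anti-BrdU antibody magnetic beads, then sequenced. Reads were mapped to hg19. Genes were filtered to size >300 bp and mean RPKM >0.5, and ranked by transcription fold change versus control for pre-ranked GSEA.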

For a further test, the target named is C53S/C397S PDI (Homo sapiens, UniProt P07237, C397S/C53S). Kind of test: Thermal shift assay, C53S/C397S PDI. The note with it: 100 μM. The test is classed as binding. Summed up: as §2
The target in test [2] is T2, H256A PDI (Homo sapiens, UniProt P07237, H256A). Nature of the test: PDI reductase assay, H256A mutant PDI. It is filed as biochemical. The note with it: 10 μM. Summed up:
as §1

Test [3] has as its target T1, PDI. Kind of test: PDI reductase assay after competition with N-acetyl cysteine. It is filed as biochemical. The note with it: compound 40 μM; 0, 1, 2 or 5 mM NAC. In outline: as §1
Test [4] has as its target T2, H256A PDI. Nature of the test: Thermal shift assay, H256A PDI. The test is classed as binding. The conditions noted are these: 100 μM. Summed up:
as §2

The test system of test [5] is HFF-1 normal human fibroblast cells. Nature of the test: MTT assay in normal fibroblasts. The test is classed as cell-based. The conditions noted are these: potency in NU04 versus HFF-1 cells. A general note: Tetrazolium dyes change colour on reduction, which living cells bring about.
Another test has as its system D54 cells. Kind of test: Clonogenic survival assay with ionizing radiation. The note with it: 1 μM, 0-6 Gy. It is filed as cell-based. Summed up: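 D54 monolayer cells (37 °C, 5% CO2, mycoplasma-tested, STR-authenticated) were irradiated at 0, 1, 2, 4 or 6 Gy and plated immediately at 200, 200, 400, 600 and 1000 cells/well. Test compounds (1 μM), reference inhibitor (0.05 μM) or DMSO were added. After 10–12 days, colonies were stained with 0.1% crystal violet.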

The next test has as its system MMP2. Kind of test: Gelatin zymography and Western blot of conditioned media. The note with it: U87MG cells, 10 μM (PACMA31 0.25 μM), 48 hours. The test is classed as cell-based, human. In outline:
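U87MG cells (0.5 x 10^6/well) attached overnight and were serum-starved 12 h before treatment. Cleared conditioned media (5 µg protein) ran on 10% SDS-PAGE with 0.1% gelatin. Gels were washed in 2.5% Triton X-100 Tris/CaCl2/ZnCl2 buffer, incubated overnight at 37 °C, then Coomassie R-250 stained and destained. Cleaved MMP2 in media was also assessed by Western blot.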
On the technique in general: In western blotting, separated proteins are transferred to a membrane and probed.

Results on 17 compounds are retold here after article PMC8276234 (Journal of medicinal chemistry, 2019).

Entries after “also recorded” stand apart in the source; their conditions may differ.

Chain of C53S/C397S PDI (P07237 18-508 C53S/C397S): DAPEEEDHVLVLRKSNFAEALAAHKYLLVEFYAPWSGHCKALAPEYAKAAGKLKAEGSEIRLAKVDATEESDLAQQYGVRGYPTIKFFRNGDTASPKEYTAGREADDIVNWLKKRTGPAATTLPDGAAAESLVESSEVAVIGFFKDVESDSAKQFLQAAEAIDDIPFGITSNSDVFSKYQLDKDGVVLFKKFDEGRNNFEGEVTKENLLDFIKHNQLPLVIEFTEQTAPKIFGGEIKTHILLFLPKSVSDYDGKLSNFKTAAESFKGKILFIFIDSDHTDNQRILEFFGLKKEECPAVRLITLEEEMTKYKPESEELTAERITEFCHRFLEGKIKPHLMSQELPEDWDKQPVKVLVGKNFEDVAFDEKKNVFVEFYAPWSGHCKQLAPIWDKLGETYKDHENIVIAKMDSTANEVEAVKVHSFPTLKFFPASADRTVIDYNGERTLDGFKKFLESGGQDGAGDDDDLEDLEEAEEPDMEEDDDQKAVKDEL
Chain of b’ domain of PDI (P07237 18-508): as the sequence (P07237 18-508 C53S/C397S) above, with S36C, S380C counted along it
T1 sequence (P07237 18-508): as the sequence (P07237 18-508 C53S/C397S) above, with S36C, S380C counted along it
Chain of wild-type PDI (P07237 18-508): as the sequence (P07237 18-508 C53S/C397S) above, with S36C, S380C counted along it
T2 sequence (P07237 18-508 H256A): as the sequence (P07237 18-508 C53S/C397S) above, with S36C, H239A, S380C counted along it

As to `COc1ccc(C(=O)/C=C/c2cccc(C#N)c2)cc1` [Compound 8, (E)-3-(3-(4-Methoxyphenyl)-3-oxoprop-1-en-1-yl)benzonitrile], on b’ domain of PDI, the “effect on ANS fluorescence” value is “did not hinder dye fluorescence”.

For `N#Cc1cccc(/C=C/C(=O)c2ccc(Br)cc2)c1` [Compound 10, (E)-3-(3-(4-Bromophenyl)-3-oxoprop-1-en-1-yl)benzonitrile], at PDI [1] (replacement of the hydroxyl group (6) with bromine), the “fold decrease in the inhibition of PDI activity” value was 2 fold.

In the case of `N#Cc1cccc(/C=C/C(=O)c2ccc(S(N)(=O)=O)cc2)c1` [Compound 13, (E)-4-(3-(3-Cyanophenyl)acryloyl)benzenesulfonamide], the “inhibition of GBM cell proliferation in combination with As2O3” value (from here on “inhibition of GBM cell proliferation”) with GBM cell is given as “synergistically”.

On to `CN(C)S(=O)(=O)c1ccc(C(=O)/C=C/c2cccc(C#N)c2)cc1` [Compound 14, (E)-4-(3-(3-Cyanophenyl)acryloyl)-N,N-dimethylbenzenesulfonamide], for which, in the test with GBM cell, the “inhibition of GBM cell proliferation” value is “synergistically”.

`CCN(CC)S(=O)(=O)c1ccc(C(=O)/C=C/c2cccc(C#N)c2)cc1` [Compound 15, (E)-4-(3-(3-Cyanophenyl)acryloyl)-N,N-diethylbenzenesulfonamide]: the “inhibition of GBM cell proliferation” value with GBM cell is listed as “synergistically”.

On to `CCCCCN(CCCCC)S(=O)(=O)c1ccc(C(=O)/C=C/c2cccc(C#N)c2)cc1` [Compound 18, (E)-4-(3-(3-Cyanophenyl)acryloyl)-N,N-dipentylbenzenesulfonamide], for which, in the test with MMP9, the MMP9 expression result was “decreased”. For the same compound, the “stabilization of PDI to thermal denaturation” value (“stabilization of PDI” for short) on wild-type PDI is recorded as “did not stabilize PDI”. Besides, the transwell migration entry in the test on A172 cells (10 μM) is reported as “inhibited migration”. Moreover, in the test on A172 cells (30 μM), the transwell migration result is given as “inhibited migration”. Also, in the test with U87MG cells, the “Fold Change in transcription, AKAP5” value is recorded as −3.4; the “Fold Change in transcription, ANKRD36B” value was −2.8; the “Fold Change in transcription, BARD1” value is reported as −2.3; the “Fold Change in transcription, BBS10” value was −2.3. Moreover, in the test with U87MG cells, the “Fold Change in transcription, CCNA2” value is on record as −2.3; the “Fold Change in transcription, CHSY3” value is recorded as −2.6; the “Fold Change in transcription, DUT” value is listed as −2.3; the “Fold Change in transcription, FBXO43” value is reported as −2.7. Besides, in the test with U87MG cells, the “Fold Change in transcription, FPGT” value was −2.3; the “Fold Change in transcription, HIST1H2BC” value is listed as −2.3; the “Fold Change in transcription, KCTD4” value is −2.8; the “Fold Change in transcription, LYPD6” value is on record as −3.1. Further, in the test with U87MG cells, the “Fold Change in transcription, MYBL1” value was −2.6; the “Fold Change in transcription, SLITRK5” value was −3.6; the “Fold Change in transcription, ST8SIA4” value is −3.1; the “Fold Change in transcription, ZNF404” value is given as −2.7.

In the case of `N#Cc1cccc(/C=C/C(=O)c2cnccn2)c1` [Compound 29, (E)-3-(3-Oxo-3-(pyrazin-2-yl)prop-1-en-1-yl)benzonitrile], the “effect on ANS fluorescence” value at b’ domain of PDI is recorded as “did not hinder dye fluorescence”.

In the case of `COC(=O)c1cccc(/C=C/C(=O)c2cccc(O)c2)c1` [Compound 46, Methyl-(E)-3-(3-(3-hydroxyphenyl)-3-oxoprop-1-en-1-yl)benzoate], the “stabilization (thermal shift) in the C53S/C397S mutant” value at C53S/C397S PDI is on record as “not abolished”. For the same compound, the “increase of melting temperature” value at wild-type PDI was “more than 1 °C”. Besides, at H256A PDI [2], the “activity against H256A mutant PDI” value is “abolished upon mutation”. At PDI [3], the “activity after competition with N-acetyl cysteine (NAC)” value (“activity after competition” for short) was “abolished by 5 mM NAC, but not by lower concentrations”. Moreover, the “stabilization (thermal shift) in the H256A mutant” value on H256A PDI [4] is listed as “not abolished”.

For `O=C(/C=C/c1cccc(C(F)(F)F)c1)c1ccc(O)cc1` [Compound 55, (E)-1-(4-Hydroxyphenyl)-3-(3-(trifluoromethyl)phenyl)prop-2-en-1-one], the “fold reduction of potency” value at PDI [1] was 2 to 4 fold.

Turning to `O=C(/C=C/c1ccc(C(F)(F)F)cc1)c1ccc(O)cc1` [Compound 57, (E)-1-(4-Hydroxyphenyl)-3-(4-(trifluoromethyl)phenyl)prop-2-en-1-one], the “fold reduction of potency” value on PDI [1] is given as 2 to 4 fold.

With `CCCCCN(CCCCC)S(=O)(=O)c1ccc(C(=O)/C=C/c2cccc(O)c2)cc1` [Compound 59, (E)-4-(3-(3-Hydroxyphenyl)acryloyl)-N,N-dipentylbenzenesulfonamide], on b’ domain of PDI, the “effect on ANS fluorescence” value was “competes with ANS”. Further, in the test with MMP9, the MMP9 expression entry is given as “decreased”. Besides, the “stabilization (thermal shift) in the C53S/C397S mutant” value on C53S/C397S PDI was “not abolished”. Besides, the “Fold Difference” value in test [5] came to 3.8. For the same compound, at wild-type PDI, the “increase of melting temperature” value was “more than 1 °C”. Further, the transwell migration entry with A172 cells (30 μM) was “inhibited migration”. Besides, the “activity against H256A mutant PDI” value on H256A PDI [2] was “active against the H256A mutant; also recorded: not His256-dependent”. Also, on PDI [3], the “activity after competition” value is “abolished by 5 mM NAC, but not by lower concentrations”. The “stabilization (thermal shift) in the H256A mutant” value on H256A PDI [4] is given as “not abolished”.

As to `O=C(/C=C/c1ccc(-c2cccnc2)cc1)c1cccc(O)c1` [Compound 68, (E)-1-(3-Hydroxyphenyl)-3-(4-(pyridin-3-yl)phenyl)prop-2-en-1-one], the MMP9 expression entry in the test with MMP9 is listed as “decreased”. Besides, on C53S/C397S PDI, the “stabilization (thermal shift) in the C53S/C397S mutant” value was “not abolished”. In addition, the “synergy with ionizing radiation (IR)” value in the test on D54 cells is reported as “synergized with IR”. In addition, the “increase of melting temperature” value on wild-type PDI is “more than 1 °C”. For the same compound, the “activity against H256A mutant PDI” value at H256A PDI [2] was “abolished upon mutation”. Also, the “activity after competition” value on PDI [3] was “unaffected by up to 5 mM NAC”. For the same compound, the “MMP2 activity and secretion” value with MMP2 was “inhibit MMP2 activity and secretion”. Further, the “stabilization (thermal shift) in the H256A mutant” value at H256A PDI [4] is recorded as “not abolished”.

On to `O=C(/C=C/c1ccc(-c2ccncc2)cc1)c1cccc(O)c1` [Compound 69, (E)-1-(3-Hydroxyphenyl)-3-(4-(pyridin-4-yl)phenyl)prop-2-en-1-one], for which, at wild-type PDI, the “stabilization of PDI” value is on record as “did not stabilize PDI”.

With `O=C(/C=C/c1ccc(O)cc1)c1ccccc1O` [NC587], the “PDI inhibitory activity (in words)” value at PDI [1] is “inactive”.

With `O=C(/C=C/c1ccccc1O)c1ccccc1O` [NC588], the “PDI inhibitory activity (in words)” value on PDI [1] is “inactive”.

Consider `O=C(/C=C/c1cccc(O)c1)c1ccccc1O` [NC589], for which the “PDI inhibitory activity (in words)” value at PDI [1] is “inactive”.

For `C[C@]12CC[C@@H]3c4ccc(O)cc4CC[C@H]3[C@@H]1CC[C@@H]2O` [estradiol, reference compound], on C53S/C397S PDI, the “stabilization (thermal shift) in the C53S/C397S mutant” value is recorded as “but not the C53S/C397S mutant”. At wild-type PDI, the “stabilization of PDI” value is on record as “stabilizes PDI to thermal denaturation” and the “increase of melting temperature” value is “more than 1 °C”. Besides, the “stabilization (thermal shift) in the H256A mutant” value on H256A PDI [4] is given as “abolished”.
